Bioassay records deposited in PubChem BioAssay by several laboratories.
Sampled rows, rich in hits. Any-hit rate of the full collection: about 3.2%.
EphB4 antag: EphB4-ephrin-B2 interaction antagonism; EphB4 LBD / TNYL-RAW-Alexa532 peptide, fluorescence polarization; 97,000 compounds, 0.15% hits; AID 720; inhibition, % at 7 µM; P54760;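 active means inhibition above the screen-wide mean inhibition plus 3 SD, cut at about 15% in these data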
Plk1 PBD FP: Plk1 (human) PBD binding inhibition; Plk1 PBD phosphopeptide binding, fluorescence polarization; AID 693; P53350; 97,000 compounds, 0.13% hits; inhibition, %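 (tested at about 20 µM)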; in the data active means inhibition above about 34%, passing the limit was not always enough
hDAT+cocaine: modulates human dopamine transporter uptake under cocaine; Q01959; LLC-PK1 hDAT cells, [14C]-dopamine uptake with cocaine IC80; actives deviate in either direction; B-score at 10 µM; 110,000 compounds, 1.3% hits;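 active means Z score or B-score, a plate-position-corrected score, falls beyond the plate's 99.7% confidence bounds, in either direction; inactive means both scores lie inside the 99.7% bounds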
FAK inh: blocks human focal adhesion kinase activity; 97,000 compounds, 0.84% hits; AID 727; biochemical FAK kinase activity assay; inhibition, %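 (tested at 7 µM)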; Q05397; in the data active means inhibition above about 19%
Rev-RRE block: HIV Rev-RRE protein-RNA interaction inhibition | P05866 | AID 704 | inhibition, % at 8 µM | Rev peptide-RRE RNA binding, FRET | 97,000 compounds, 0.79% hits;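 active means inhibition above the screen-wide mean plus 3 SD, cut at about 35% in these data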
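Assay system: Rev peptide and RRE RNA, both fluorescently labelled; times: 5 min preincubation and 15 min binding, 25 °C; detection: FRET, ex 480 nm, em 540 and 671 nm; read-out basis: % inhibition from 671/540 nm acceptor-to-donor ratio, scaled between controls; benchmarks: DMSO low control, neomycin B high control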
PLK1 inh: inhibitors of human PLK1 kinase; inhibition, % at 10 µM; recombinant PLK1 kinase, TR-FRET peptide phosphorylation; 97,000 compounds, 0.53% hits; AID 619;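 active means inhibition of 50% or more in the single-concentration screen; inactive means inhibition below 50%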
Hits are given with their value; [ ] = remark or other dose.

`COCCNC(=O)COc1ncnc2ccc(Br)cc12` gave EphB4 antag inactive, Plk1 PBD FP inactive, hDAT+cocaine inactive, FAK inh inactive, Rev-RRE block inactive and PLK1 inh inactive.
CCn1c(=O)c(C(=O)Nn2c(C)nc3ccccc3c2=O)c(O)c2ccccc21 was read as hDAT+cocaine inactive.
N#CCCCSc1nnc(-c2ccc(Cl)cc2)n1-c1ccccc1 was read as EphB4 antag inactive, Plk1 PBD FP inactive, hDAT+cocaine -8.56, FAK inh inactive, Rev-RRE block inactive and PLK1 inh inactive.
For O=C1c2ccccc2-c2onc3ccc(NCc4ccco4)c1c23 the results were hDAT+cocaine inactive.
CCN(CC)S(=O)(=O)c1ccc(N=Nc2c(C)[nH]n(C(N)=S)c2=O)cc1 was read as EphB4 antag inactive, Plk1 PBD FP inactive, hDAT+cocaine -3, FAK inh inactive, Rev-RRE block inactive and PLK1 inh inactive.
`COc1ccccc1/C=C1\SC(=S)N(Nc2nc(C)cc(C)n2)C1=O` gave EphB4 antag inactive, Plk1 PBD FP inactive, hDAT+cocaine inactive, FAK inh inactive, Rev-RRE block inactive and PLK1 inh inactive.
`Cc1ccc(NCc2nnc(SCC(N)=O)n2CCc2ccccc2)cc1` gave EphB4 antag inactive, Plk1 PBD FP inactive, hDAT+cocaine inactive, FAK inh inactive, Rev-RRE block inactive and PLK1 inh inactive.
Screening O=C(/C=C/c1ccccc1)c1cc(Br)ccc(=O)c1O returned EphB4 antag inactive, Plk1 PBD FP inactive, hDAT+cocaine inactive, FAK inh inactive, Rev-RRE block 46 and PLK1 inh inactive.
Screening COCCNC(=O)CS(=O)(=O)Cc1nc(-c2ccc(C)cc2)oc1C returned EphB4 antag inactive, Plk1 PBD FP inactive, hDAT+cocaine inactive, FAK inh inactive, Rev-RRE block inactive and PLK1 inh 67.0.
CN(C)c1ccc(C=Nc2cnn(C)c2C(N)=O)cc1 was read as EphB4 antag inactive, Plk1 PBD FP inactive, hDAT+cocaine 1.8, FAK inh inactive, Rev-RRE block inactive and PLK1 inh inactive.
`Cc1cc2nc3n(c2cc1C)CC1CC(C(=O)NCc2ccco2)N(C)C31` (stereo unspecified) gave hDAT+cocaine inactive.
Screening CCOC(=O)C1CCN(CC(=O)Nc2c(C(=O)OC)[nH]c3ccccc23)CC1 returned EphB4 antag inactive, Plk1 PBD FP inactive, hDAT+cocaine -8.15, FAK inh inactive, Rev-RRE block inactive and PLK1 inh inactive.
For CCCCCCC(=O)Nc1nc(C)c(-c2csc(Nc3cc(OC)ccc3OC)n2)s1 the results were EphB4 antag inactive, Plk1 PBD FP inactive, hDAT+cocaine 2.4, FAK inh inactive, Rev-RRE block inactive and PLK1 inh inactive.
Cc1nn(C)cc1CN(C)C(=O)c1nn2c(c1Cl)NC(c1cccs1)CC2C(F)(F)F (stereo unspecified) was read as EphB4 antag inactive, Plk1 PBD FP inactive, hDAT+cocaine 3.5, FAK inh inactive, Rev-RRE block inactive and PLK1 inh inactive.
O=[N+]([O-])c1cc(/C=N/OCc2c(Cl)cccc2Cl)ccc1N1CCOCC1 was read as EphB4 antag inactive, Plk1 PBD FP inactive, hDAT+cocaine inactive, FAK inh inactive, Rev-RRE block inactive and PLK1 inh inactive.
Screening CCOc1ccc(-c2nc(CSCC(=O)N3CCN(c4cccc(OC)c4)CC3)c(C)o2)cc1 returned EphB4 antag inactive, Plk1 PBD FP inactive, hDAT+cocaine inactive, FAK inh inactive, Rev-RRE block inactive and PLK1 inh 64.
For O=C1CC(=C2c3ccccc3-c3ccccc32)C(=O)N1CCN1CCN(c2ccccc2)CC1 the results were EphB4 antag inactive, Plk1 PBD FP inactive, hDAT+cocaine inactive, FAK inh inactive, Rev-RRE block inactive and PLK1 inh inactive.
`C1=C(c2ccc(-c3ccccc3)cc2)Nc2ncnn2C1c1ccco1` (stereo unspecified) gave EphB4 antag inactive, Plk1 PBD FP inactive, hDAT+cocaine inactive, FAK inh inactive, Rev-RRE block 117.7[fluorescence artefact?] and PLK1 inh inactive.
For CCCCCCc1cc2cc(C(=O)NC)c(=N)oc2cc1O the results were EphB4 antag inactive, Plk1 PBD FP inactive, hDAT+cocaine inactive, FAK inh inactive, Rev-RRE block 70.1 and PLK1 inh inactive.
For CC1CCCCN1S(=O)(=O)c1ccc2c(c1)oc(=O)n2CC(=O)O (stereo unspecified) the results were EphB4 antag inactive, Plk1 PBD FP inactive, hDAT+cocaine -2.3, FAK inh inactive, Rev-RRE block inactive and PLK1 inh inactive.
